For data set [1], the system named is Mus musculus. Nature of the data set: AUClast in CD-1 (ICR) mouse at 1 mg/kg, iv. On the set-up: dose 1 mg/kg, route intravenous, time 0 - last. As to conditions: in vivo. The format is ADME, organism-based.
The test system of data set [2] is Mus musculus. The data set can be described thus: Toxicity in nude mouse xenografted with human MDA-MB-231 cells assessed as reduction in body weight at 50 mg/kg, bid administered for 21 days measured during the treatment period. The format is organism-based. More on the design: scale not given: the % may be the effect or the level left. Conditions: in vivo, 504 h. In short, it runs like this: (§1)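 MDA-MB-231 xenografts in nude mice, treatment started at median tumor volume 108 mm3. Oral gavage of 50 mg/kg twice daily (100 mg/kg/day) for 21 days versus vehicle cohort, 9 animals per cohort. Median tumor volume followed over time. Mean body weight monitored through the treatment period.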
In general terms: A xenograft is tissue or cells of one species grown in another, often human tumour cells in immunodeficient mice.

Another data set has as its system MDA-MB-231. Nature of the data set: Antitumor activity against human MDA-MB-231 cells xenografted in nude mouse assessed as tumor growth inhibition at 50 mg/kg, bid administered for 21 days relative to control. It is filed as functional. Conditions: MDA-MB-231, 504 h. In short, it runs like this: as §1
The subject of data set [3] is HUVEC. The data set can be described thus: Antiangiogenic activity in HUVEC assessed as inhibition of VEGF-A-induced angiogenic sprouting by spheroid-based sprouting assay. As to conditions: Homo sapiens.
In the next data set the target is T1, Ephrin type-B receptor 4 (Homo sapiens, UniProt P54760).
T1 sequence (P54760 whole entry): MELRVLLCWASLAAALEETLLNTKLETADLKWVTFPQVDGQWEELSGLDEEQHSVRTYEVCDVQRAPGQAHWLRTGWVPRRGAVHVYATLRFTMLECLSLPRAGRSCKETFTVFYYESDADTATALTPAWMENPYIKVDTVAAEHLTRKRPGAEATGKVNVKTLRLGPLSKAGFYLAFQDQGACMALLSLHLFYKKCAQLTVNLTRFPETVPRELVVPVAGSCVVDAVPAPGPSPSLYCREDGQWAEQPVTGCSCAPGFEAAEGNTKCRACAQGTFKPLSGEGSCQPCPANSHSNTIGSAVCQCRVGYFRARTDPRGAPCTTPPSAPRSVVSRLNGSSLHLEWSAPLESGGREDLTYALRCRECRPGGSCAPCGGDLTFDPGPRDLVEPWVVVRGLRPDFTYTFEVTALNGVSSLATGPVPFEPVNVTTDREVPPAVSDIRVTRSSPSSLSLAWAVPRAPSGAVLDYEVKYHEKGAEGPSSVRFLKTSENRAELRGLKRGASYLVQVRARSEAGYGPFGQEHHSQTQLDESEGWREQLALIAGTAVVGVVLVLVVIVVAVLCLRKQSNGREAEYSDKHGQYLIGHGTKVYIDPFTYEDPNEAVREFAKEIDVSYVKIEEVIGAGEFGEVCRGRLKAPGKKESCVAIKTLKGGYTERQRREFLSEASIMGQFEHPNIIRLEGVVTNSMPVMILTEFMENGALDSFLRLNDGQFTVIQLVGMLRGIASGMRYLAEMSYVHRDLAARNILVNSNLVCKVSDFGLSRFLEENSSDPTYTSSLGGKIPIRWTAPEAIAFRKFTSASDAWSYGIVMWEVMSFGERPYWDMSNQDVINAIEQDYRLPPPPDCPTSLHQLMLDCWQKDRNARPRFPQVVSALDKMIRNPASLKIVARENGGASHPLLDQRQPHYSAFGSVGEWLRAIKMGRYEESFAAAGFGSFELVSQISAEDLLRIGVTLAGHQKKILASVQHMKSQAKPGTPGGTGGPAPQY
The data set can be described thus: Inhibition of N-terminal GST-fused His6-tagged human recombinant EphB4. In short, it runs like this: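 EphB4 FRET enzymatic assay measuring inhibition of phosphorylation of a synthetic substrate, with ATP at Km.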

Data set [4] relates to HUVEC. The data set can be described thus: Antiangiogenic activity in HUVEC assessed as reduction in tube length after 15 hrs by matrigel assay. The format is functional, cell-based. As to conditions: Homo sapiens. Put shortly: (§2)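 HUVEC seeded on Matrigel and incubated with compound for 15 h. Tube length, total branching points and total loops quantified against untreated control cells. Dose-response curves used to derive IC50 for each read-out. Measurements done at least in triplicate, SEM shown.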

The subject of data set [5] is HUVEC. The data set can be described thus: Antiangiogenic activity in HUVEC assessed as reduction in number of loops after 15 hrs by matrigel assay. It is filed as functional, cell-based. Conditions: Homo sapiens. In short, it runs like this: as §2
In data set [6] the test system is HUVEC. Nature of the data set: Antiangiogenic activity in HUVEC assessed as reduction in branching points after 15 hrs by matrigel assay. As to conditions: Homo sapiens. It is filed as functional, cell-based. In short, it runs like this: as §2
The subject of data set [7] is HUVEC. The data set can be described thus: Antiangiogenic activity in HUVEC assessed as reduction in branching points at 1 uM after 15 hrs by matrigel assay. As to conditions: Homo sapiens. The format is functional.
In data set [8] the test system is HUVEC. Nature of the data set: Antiangiogenic activity in HUVEC assessed as reduction in number of loops at 1 uM after 15 hrs by matrigel assay. As to conditions: Homo sapiens. The format is functional.
The nature of data set [9]: Half life in human liver microsomes at 0.1 uM up to 60 mins by HPLC-MS/MS analysis. On the technique in general: Liver microsomes are a subcellular fraction often used to study metabolism.

As usually defined, the inhibition in vivo is how much of the control response was suppressed. The term IC50 denotes the concentration at which inhibition is half-maximal. Usually inhibition stands for the relative decrease from the control value, in per cent. What is called half-life is the time in which the quantity being followed falls by half.

Take `Cc1ccc(O)cc1-n1c(N)c(C(N)=O)c2nc3ccccc3nc21`: the AUClast in the data set with Mus musculus [1] was 39 ng·h/mL. In addition, the Activity entry in the data set on Mus musculus [2] is on record as “<= 16%”. Also, in the data set on MDA-MB-231, the inhibition in vivo at 50 mg/kg was 80%. Besides, in the data set on HUVEC [3], the IC50 was 1500 nM.

For the compound `COc1cccc(-n2c(N)c(C(N)=O)c3nc4ccccc4nc32)c1`, the half-maximal inhibitory concentration (IC50) at Ephrin type-B receptor 4 was determined as 300 nM.

Turning to `COc1ccccc1-n1c(-c2ccc(O)cc2C)cn2c3c(=O)[nH]c(=O)n(C)c3nc12`, the IC50 is 1700 nM in the data set with HUVEC [4], 71 nM in the data set on HUVEC [5] and 191 nM with HUVEC [6]. The inhibition at 1 µM in the data set with HUVEC [7] turned out to be 87%; in the data set on HUVEC [8] it was 97%.

The compound `CC(C)NCC(O)COc1cccc2ccccc12` (stereo unspecified) [PROPRANOLOL] had a half-life at 1 h, 0.1 µM in data set [9] of more than 1 h.

Values taken from ChEMBL document CHEMBL3774351, “Three stories on Eph kinase inhibitors: From in silico discovery to in vivo validation” (Eur J Med Chem, 2016).
